The source of these data is ChEMBL document CHEMBL3421533, “The Discovery of Orally Bioavailable Tyrosine Threonine Kinase (TTK) Inhibitors: 3-(4-(heterocyclyl)phenyl)-1H-indazole-5-carboxamides as Anticancer Agents” (J Med Chem, 2015).

In one data set the test system is SW48. Nature of the data set: Antitumor activity against human SW48 cells xenografted in CD-1 nude mouse assessed as tumor growth inhibition at 30 mg/kg, po qd administered for 21 days measured 3 times per week during compound dosing relative to vehicle-treated control. As to conditions: SW48, 504 h, read-out: TGI. The format is functional. The method, boiled down: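 Randomization into groups (n = 7) at 80–120 mm³ mean tumor volume. Compound was given orally once daily for 21 days in 10% NMP/40% PEG400/50% DI water, top dose 30 mg/kg. Tumor volume (x²y/2) was taken three times weekly, and TGI was calculated against vehicle.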

In data set [1] the target is Serine/threonine-protein kinase PLK4 (Homo sapiens, UniProt O00444). Nature of the data set: Inhibition of PLK4 (unknown origin) by indirect ELISA detection system.
Sequence of Serine/threonine-protein kinase PLK4 (O00444 whole entry): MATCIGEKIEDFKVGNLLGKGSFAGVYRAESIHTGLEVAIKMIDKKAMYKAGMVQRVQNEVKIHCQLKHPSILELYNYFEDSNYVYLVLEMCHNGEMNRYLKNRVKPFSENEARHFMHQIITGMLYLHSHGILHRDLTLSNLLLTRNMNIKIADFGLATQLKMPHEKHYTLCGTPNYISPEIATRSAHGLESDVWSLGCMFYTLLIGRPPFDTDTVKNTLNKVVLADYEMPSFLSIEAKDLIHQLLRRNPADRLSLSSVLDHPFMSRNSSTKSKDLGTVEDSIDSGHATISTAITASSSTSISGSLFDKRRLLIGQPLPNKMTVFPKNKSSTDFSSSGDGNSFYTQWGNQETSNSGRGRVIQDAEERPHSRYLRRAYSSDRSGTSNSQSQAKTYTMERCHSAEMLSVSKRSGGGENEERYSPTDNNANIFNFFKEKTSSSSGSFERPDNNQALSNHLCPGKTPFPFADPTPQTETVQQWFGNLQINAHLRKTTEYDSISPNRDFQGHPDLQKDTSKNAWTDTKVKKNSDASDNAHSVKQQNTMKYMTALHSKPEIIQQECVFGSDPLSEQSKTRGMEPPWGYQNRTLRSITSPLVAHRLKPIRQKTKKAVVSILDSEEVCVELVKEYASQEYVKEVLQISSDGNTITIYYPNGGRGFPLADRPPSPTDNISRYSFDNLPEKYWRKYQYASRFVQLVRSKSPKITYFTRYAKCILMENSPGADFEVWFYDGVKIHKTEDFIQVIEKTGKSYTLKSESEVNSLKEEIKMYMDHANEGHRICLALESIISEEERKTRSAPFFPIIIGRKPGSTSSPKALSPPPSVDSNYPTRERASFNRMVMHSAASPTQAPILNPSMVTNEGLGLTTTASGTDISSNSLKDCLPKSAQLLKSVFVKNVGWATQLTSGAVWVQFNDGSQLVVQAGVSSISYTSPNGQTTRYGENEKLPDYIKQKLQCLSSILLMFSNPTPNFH
Data set [2] in a line: Plasma protein binding in dog. In kind it is ADME, cell-free, Canis lupus familiaris. The note with it: read-out: PPB (converted).
Another data set relates to HT-29. Nature of the data set: Cytotoxicity against human HT-29 cells after 5 days by sulforhodamine B assay. In kind it is functional. As to conditions: HT-29, 120 h. The gist of the method:
(§1)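 Cancer lines were seeded at 800–6000 cells per well according to growth rate, 24 h before compound overlay. After culture, cells were fixed in situ and stained with sulforhodamine B. GI50 values were derived by curve fitting.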

Another data set concerns MDA-MB-231. The data set is described as follows: Cytotoxicity against human MDA-MB-231 cells after 5 days by sulforhodamine B assay. The format is functional. The note with it: MDA-MB-231, 120 h. The method, boiled down: as §1
Data set [3] in a line: Cytotoxicity against human PC3 cells after 5 days by sulforhodamine B assay. The format is functional. The note with it: PC-3, 120 h. The method, boiled down: as §1
Another data set concerns Mus musculus. Nature of the data set: Toxicity in po dosed CD-1 nude mouse assessed as signs of overt toxicity administered as qd for 21 days. The format is organism-based. The note with it: in vivo, 504 h. The gist of the method:
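Female nude mice bearing subcutaneous tumors (80–120 mm³ at randomization) received vehicle (10% NMP/40% PEG400/50% water) or compound by daily oral dosing for 21 days. Doses were the MTD and ~2/3 MTD. Body weight and tumor volume were measured three times weekly. The MTD criterion (n = 3) was no body-weight loss over 20% and not moribund.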

A short description of data set [4]: Cytotoxicity against human OV90 cells after 5 days by sulforhodamine B assay. The format is functional. The note with it: OV-90, 120 h. The method, boiled down:
as §1

Data set [5] can be described thus: Cmax in athymic CD1 nude mouse at 10 mg/kg, po by LC-MS/MS analysis. The format is ADME, organism-based. On the set-up: dose 10 mg/kg, route oral. As to conditions: athymic CD1 nude, in vivo.
Data set [6] is described as follows: Half life in iv dosed dog. The format is ADME, organism-based, Canis lupus familiaris. The note with it: in vivo.
Data set [7] addresses Proto-oncogene tyrosine-protein kinase receptor Ret (Homo sapiens, UniProt P07949, V804L). The data set is described as follows: Inhibition of human Ret V804L mutant by millipore radiometric assay. The gist of the method: (§2)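 Radiometric profiling against a 278-kinase panel was done with ATP at Km. Half-maximal inhibitory concentrations were then determined for the kinases most inhibited.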

Data set [8] is described as follows: Antitumor activity against human HCT116 cells xenografted in athymic CD1 nude mouse assessed as tumor growth inhibition at 23 mg/kg, po qd administered for 21 days measured 3 times per week during compound dosing relative to vehicle-treated control. In kind it is functional. The note with it: HCT-116, 504 h, read-out: TGI. The method, boiled down: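 HCT116 cells (5 million) were injected subcutaneously into the right flank of 6–8 week old female athymic CD-1 nude mice. At a mean tumor volume of 80–120 mm³, mice were randomized (n = 8). Dosing was oral, daily for 21 days, in 10% NMP/40% PEG400/50% DI water, at the MTD and ~2/3 MTD. Tumors were measured three times weekly, volume x²y/2, and TGI was taken against vehicle.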

The nature of data set [9]: Cytotoxicity against human SKOV3 cells after 5 days by sulforhodamine B assay. The format is functional. As to conditions: SK-OV-3, 120 h. The method, boiled down:
as §1

Data set [10] has as its target Muscle, skeletal receptor tyrosine-protein kinase (Homo sapiens, UniProt O15146). Nature of the data set: Inhibition of human MuSK by millipore radiometric assay. The method, boiled down:
as §2

Sequence of Muscle, skeletal receptor tyrosine-protein kinase (O15146 whole entry): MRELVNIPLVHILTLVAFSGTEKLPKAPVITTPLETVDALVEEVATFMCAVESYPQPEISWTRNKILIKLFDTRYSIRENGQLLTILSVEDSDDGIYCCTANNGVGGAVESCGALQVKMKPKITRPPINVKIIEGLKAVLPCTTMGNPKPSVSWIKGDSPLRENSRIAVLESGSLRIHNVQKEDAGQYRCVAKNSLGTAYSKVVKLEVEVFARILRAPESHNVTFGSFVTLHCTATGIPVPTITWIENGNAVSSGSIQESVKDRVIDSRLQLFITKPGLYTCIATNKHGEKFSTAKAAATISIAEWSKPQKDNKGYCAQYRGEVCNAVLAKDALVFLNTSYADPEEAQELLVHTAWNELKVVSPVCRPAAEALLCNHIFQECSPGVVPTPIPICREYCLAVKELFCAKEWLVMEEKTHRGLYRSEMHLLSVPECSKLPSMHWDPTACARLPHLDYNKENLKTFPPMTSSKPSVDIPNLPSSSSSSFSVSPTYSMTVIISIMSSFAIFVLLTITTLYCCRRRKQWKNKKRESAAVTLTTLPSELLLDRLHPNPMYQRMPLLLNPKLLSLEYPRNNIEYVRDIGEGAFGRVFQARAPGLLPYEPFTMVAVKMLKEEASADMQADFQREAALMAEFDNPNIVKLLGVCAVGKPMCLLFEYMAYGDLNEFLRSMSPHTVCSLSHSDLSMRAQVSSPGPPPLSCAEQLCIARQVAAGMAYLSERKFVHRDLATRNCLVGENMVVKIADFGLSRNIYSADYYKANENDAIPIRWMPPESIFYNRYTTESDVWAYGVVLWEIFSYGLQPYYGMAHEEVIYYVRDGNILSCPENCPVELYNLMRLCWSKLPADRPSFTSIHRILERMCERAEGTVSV
Sequence of Proto-oncogene tyrosine-protein kinase receptor Ret (P07949 29-1114 V804L limits assumed): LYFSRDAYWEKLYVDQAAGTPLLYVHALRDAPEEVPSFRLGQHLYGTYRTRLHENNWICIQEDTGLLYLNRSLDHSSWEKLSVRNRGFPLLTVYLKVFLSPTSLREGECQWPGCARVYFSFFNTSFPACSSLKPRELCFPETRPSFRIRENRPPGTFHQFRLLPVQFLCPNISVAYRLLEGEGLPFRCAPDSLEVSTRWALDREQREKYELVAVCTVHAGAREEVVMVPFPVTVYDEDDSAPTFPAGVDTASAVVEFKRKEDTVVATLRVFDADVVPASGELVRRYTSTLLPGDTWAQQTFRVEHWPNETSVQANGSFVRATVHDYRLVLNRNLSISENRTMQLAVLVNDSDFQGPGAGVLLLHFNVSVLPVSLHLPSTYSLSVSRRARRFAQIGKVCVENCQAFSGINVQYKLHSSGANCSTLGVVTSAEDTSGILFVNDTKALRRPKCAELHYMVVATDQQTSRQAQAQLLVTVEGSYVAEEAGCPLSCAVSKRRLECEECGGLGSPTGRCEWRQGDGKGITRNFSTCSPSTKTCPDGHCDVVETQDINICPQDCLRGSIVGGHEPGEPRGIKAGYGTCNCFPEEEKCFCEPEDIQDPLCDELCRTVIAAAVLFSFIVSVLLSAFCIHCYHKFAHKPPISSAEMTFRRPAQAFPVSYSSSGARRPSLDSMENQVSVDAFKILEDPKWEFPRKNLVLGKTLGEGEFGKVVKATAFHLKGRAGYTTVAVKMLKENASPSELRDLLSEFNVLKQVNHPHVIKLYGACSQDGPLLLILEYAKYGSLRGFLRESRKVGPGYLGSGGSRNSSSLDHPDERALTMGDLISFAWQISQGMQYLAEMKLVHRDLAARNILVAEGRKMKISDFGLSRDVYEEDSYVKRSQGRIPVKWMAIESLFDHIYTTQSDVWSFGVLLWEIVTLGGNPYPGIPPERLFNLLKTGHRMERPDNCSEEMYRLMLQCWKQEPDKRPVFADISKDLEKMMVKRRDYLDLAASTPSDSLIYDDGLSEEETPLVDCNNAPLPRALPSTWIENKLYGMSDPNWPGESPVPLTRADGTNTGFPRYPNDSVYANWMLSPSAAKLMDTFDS

On to `O=C(N[C@@H](c1ccccn1)C1CC1)c1ccc2[nH]nc(-c3ccc(N4[C@H]5CC[C@H]4CC(O)C5)cc3)c2c1` (stereo in doubt; 75), for which the inhibition in vivo at 30 mg/kg with SW48 was 66%. In addition, the IC50 in data set [1] came to 130 nM; in data set [7] it was 250 nM; in data set [10], 690 nM. Further, the fraction unbound in [2] was 0.114. Further, the GI50 with HT-29 came out at 18 nM; in the data set with MDA-MB-231, 70 nM; in [3] it was 60 nM; in data set [4], 30 nM; in data set [9], 17 nM. For the same compound, the Activity result in the data set on Mus musculus was “Non-toxic”. Besides, the peak level in [5] (Cmax) was 2000 ng/mL. Moreover, the half-life in data set [6] was 1.2 h. Further, the inhibition in vivo at 23 mg/kg in data set [8] turned out to be 55%.
